Results taken from paper PMC3361572 (Chemistry & biology, 2012).
Entries after “also recorded” stand apart in the source; their conditions may differ.

What was measured:
[1] = biological target: T1, MAGL (Rattus norvegicus, UniProt Q8R431); assay: competitive ABPP of peripheral tissues from KML29-treated rats; type: in vivo; settings: 4 h
T1 sequence (Q8R431 1-303): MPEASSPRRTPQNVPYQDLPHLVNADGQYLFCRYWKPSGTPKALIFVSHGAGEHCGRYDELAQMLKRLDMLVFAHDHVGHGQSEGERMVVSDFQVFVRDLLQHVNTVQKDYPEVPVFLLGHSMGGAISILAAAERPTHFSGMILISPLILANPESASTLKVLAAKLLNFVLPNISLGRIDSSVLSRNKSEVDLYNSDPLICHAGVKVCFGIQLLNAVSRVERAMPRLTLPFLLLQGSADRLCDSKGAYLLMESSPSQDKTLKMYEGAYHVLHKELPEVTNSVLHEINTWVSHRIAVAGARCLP
Procedure, shortened: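 Wistar rats were injected i.p. with the test compound (1–40 mg kg−1) or vehicle. Vehicle was saline:emulphor:ethanol 18:1:1, with prolonged sonication and mild heating to dissolve. Rats were killed at 4 h. Brain, liver, lung and spleen proteomes were labelled with FP-Rh, separated by SDS-PAGE and scanned for in-gel fluorescence. Inhibition was scored as reduced probe labelling. n = 3 rats/group.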

[2] = biological target: T2, MAGL (Mus musculus, UniProt O35678); assay: 2-AG hydrolytic activity of brain tissue from treated mice; type: in vivo; settings: KML29-treated mice, 1–40 mg kg^−1 p.o.
T2 sequence (O35678 1-303): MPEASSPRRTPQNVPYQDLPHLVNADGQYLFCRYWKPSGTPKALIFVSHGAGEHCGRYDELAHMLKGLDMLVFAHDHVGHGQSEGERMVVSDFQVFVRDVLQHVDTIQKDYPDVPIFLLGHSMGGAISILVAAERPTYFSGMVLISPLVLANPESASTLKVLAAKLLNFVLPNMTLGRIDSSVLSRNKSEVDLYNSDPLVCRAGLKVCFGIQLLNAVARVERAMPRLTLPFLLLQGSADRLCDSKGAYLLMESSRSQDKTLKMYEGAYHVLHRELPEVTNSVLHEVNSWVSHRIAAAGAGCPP

[3] = test system: other rat brain serine hydrolases; assay: competitive ABPP, rat brain proteome, other serine hydrolases; type: biochemical
Procedure, shortened: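 Rat brain proteome was preincubated with test compound, then labelled with the serine hydrolase-directed probe FP-rhodamine. Proteins were separated by SDS-PAGE and scanned by in-gel fluorescence. Inhibition of individual serine hydrolases was scored as reduced probe labelling.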

[4] = biological target: T1, MAGL; assay: competitive ABPP, rat brain membrane proteome; type: biochemical
Procedure, shortened: (§1)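 Brain (mouse or rat) or mouse lung proteomes were preincubated with the test compound, then treated with the serine hydrolase probe FP-Rh. Samples were separated by SDS-PAGE and read by in-gel fluorescence scanning. Inhibition was taken as reduced FP-Rh labelling of MAGL, ABHD6, FAAH or CES bands, and IC50 values were calculated from quantified gel bands. Three independent experiments.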

[5] = biological target: T3, hMAGL (Homo sapiens, UniProt Q99685); assay: competitive ABPP, proteomes of transiently transfected HEK293T cells; type: biochemical; settings: read-out: IC50 (95% CI), human MAGL, transfected HEK293T cell proteome
T3 sequence (Q99685 1-303): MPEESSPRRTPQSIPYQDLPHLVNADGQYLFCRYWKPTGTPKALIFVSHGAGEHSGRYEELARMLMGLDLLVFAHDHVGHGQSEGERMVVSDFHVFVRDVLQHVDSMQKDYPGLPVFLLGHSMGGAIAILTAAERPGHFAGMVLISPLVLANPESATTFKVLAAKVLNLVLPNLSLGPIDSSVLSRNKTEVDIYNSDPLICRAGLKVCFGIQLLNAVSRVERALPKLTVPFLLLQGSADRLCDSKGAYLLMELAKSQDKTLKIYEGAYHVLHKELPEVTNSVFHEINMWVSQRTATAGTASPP

[6] = biological target: T4, FAAH (Mus musculus, UniProt O08914); assay: competitive ABPP, mouse brain membrane proteome; type: biochemical; settings: mouse brain proteome, concentration range tested 0.001–50 μM
T4 sequence (O08914 1-579): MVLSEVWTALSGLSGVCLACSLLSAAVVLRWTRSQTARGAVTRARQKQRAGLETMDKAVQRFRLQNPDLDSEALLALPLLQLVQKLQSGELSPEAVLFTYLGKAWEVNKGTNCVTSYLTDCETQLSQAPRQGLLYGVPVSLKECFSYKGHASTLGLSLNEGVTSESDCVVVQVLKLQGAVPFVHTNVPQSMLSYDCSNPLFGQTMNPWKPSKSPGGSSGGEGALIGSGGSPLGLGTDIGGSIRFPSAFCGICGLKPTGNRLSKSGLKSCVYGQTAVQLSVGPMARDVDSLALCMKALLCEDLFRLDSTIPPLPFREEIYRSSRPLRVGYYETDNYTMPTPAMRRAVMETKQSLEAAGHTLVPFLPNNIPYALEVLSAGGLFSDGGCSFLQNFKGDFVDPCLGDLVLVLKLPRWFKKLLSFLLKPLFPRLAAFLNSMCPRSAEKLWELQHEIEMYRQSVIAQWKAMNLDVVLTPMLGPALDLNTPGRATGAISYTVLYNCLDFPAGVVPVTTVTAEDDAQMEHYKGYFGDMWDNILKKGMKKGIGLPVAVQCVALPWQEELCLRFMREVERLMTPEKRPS
Procedure, shortened: as §1

[7] = biological target: T5, FAAH (Rattus norvegicus, UniProt P97612); assay: brain AEA hydrolytic activity from KML29-treated rats; type: in vivo; settings: 1–40 mg kg^−1 i.p., 4 h
T5 sequence (P97612 1-579): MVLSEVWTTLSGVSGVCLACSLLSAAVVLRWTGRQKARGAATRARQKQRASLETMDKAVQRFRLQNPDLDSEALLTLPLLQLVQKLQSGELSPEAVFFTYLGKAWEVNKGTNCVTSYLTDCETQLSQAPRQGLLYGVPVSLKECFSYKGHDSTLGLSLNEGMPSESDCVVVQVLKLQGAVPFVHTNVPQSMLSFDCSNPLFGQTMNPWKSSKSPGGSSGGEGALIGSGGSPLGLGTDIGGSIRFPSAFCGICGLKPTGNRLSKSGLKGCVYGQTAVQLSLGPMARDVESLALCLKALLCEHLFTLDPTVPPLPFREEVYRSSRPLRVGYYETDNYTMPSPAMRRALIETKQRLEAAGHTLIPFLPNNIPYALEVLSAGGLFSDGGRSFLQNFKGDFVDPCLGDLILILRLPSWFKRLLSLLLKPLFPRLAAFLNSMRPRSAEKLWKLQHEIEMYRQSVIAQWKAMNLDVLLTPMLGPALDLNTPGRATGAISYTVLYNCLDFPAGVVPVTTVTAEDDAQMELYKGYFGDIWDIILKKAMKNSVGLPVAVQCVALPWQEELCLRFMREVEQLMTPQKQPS
Procedure, shortened: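 Wistar rats received the test compound i.p. (1–40 mg kg−1 in saline:emulphor:ethanol 18:1:1) or vehicle and were killed after 4 h. Brain MAGL and FAAH activities were measured as hydrolysis of 2-AG and AEA, respectively. Means ± SEM, n = 3 rats/group, compared with vehicle-treated rats.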

## O=C(OC(C(F)(F)F)C(F)(F)F)N1CCC(C(O)(c2ccc3c(c2)OCO3)c2ccc3c(c2)OCO3)CC1 [KML29]
[1]; 5 mg kg^−1 i.p.
  MAGL inhibition in lung and spleen: complete MAGL inhibition
[1]; 20 mg kg^−1 i.p.
  MAGL inhibition in liver: complete MAGL inhibition
[2]
  residual MAGL activity in brain proteomes (substrate assay): dose-dependent inhibition of MAGL
[3]
  additional off-target reactivity with other rat brain serine hydrolases: did not detect any additional off-target reactivity
[4]; rat brain homogenates, competitive ABPP
  selectivity for rat MAGL relative to rat ABHD6: > 20 fold
[4]; rat brain serine hydrolase activities, full ABPP gel
  inhibitor concentrations with selective inhibition of MAGL: ≤ 1 µM
[4]; read-out: IC50 (95% CI), rat MAGL, competitive ABPP, rat brain membrane proteome
  IC50: 43 nM
[5]
  IC50: 5.9 nM
[6]
  FAAH inhibition / cross-reactivity (gel-based ABPP): No inhibition of FAAH was detected; also recorded: complete selectivity for MAGL over FAAH
[7]
  brain AEA hydrolytic activity: not affected at any dose
